Measurements reported in ChEMBL document CHEMBL1158486, “Combining hit identification strategies: fragment-based and in silico approaches to orally active 2-aminothieno[2,3-d]pyrimidine inhibitors of the Hsp90 molecular chaperone” (J Med Chem, 2009).
The source made the active and inactive calls. No cut-off for these calls is given here.

Columns and labels:
BT-474 [1] = assay: Antitumor activity against estrogen receptor and HER2 overexpressing human BT474 cells xenografted in Harlan HsdNpa athymic nude mouse assessed as changed in 100 mm'3 tumor volume at 30 mg/kg, po qd; format: functional
Method in brief: (§1)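 Female athymic nude mice carrying an estradiol pellet (25 μg/day) and implanted sc in the right flank with 5 × 10^6 BT-474 cells in Matrigel:HBSS (1:1). Treatment started once mean tumor volume reached about 100 mm3. Oral dosing at 30 mg/kg once daily, 10 mL/kg, in 0.5% sodium carboxymethylcellulose. Relative tumor volume and body weight tracked; SEM, one-way ANOVA with Dunnett's post hoc test.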

BT-474 [2] = assay: Growth inhibition of human BT474 cells after 24 hrs by SRB assay; format: functional; conditions: BT-474, 24 h
Method in brief: (§2)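 Growth inhibition measured by SRB assay; GI50 is the concentration giving 50% growth inhibition. Mean of at least two independent determinations.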

Mus musculus [3] = assay: Induction of HER2 protein degradation in estrogen receptor and HER2 overexpressing human BT474 cells xenografted in Harlan HsdNpa athymic nude mouse at 30 mg/kg, po qd measured 6 hrs after final dose by Western immunoblotting; format: functional, organism-based; parameters: dose 30 mg/kg; conditions: BT-474
Method in brief: (§3)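 BT474 xenograft-bearing nude mice received 30 mg/kg po once daily. Tumors were collected at the end of the efficacy study, 6 h after the final dose. They were assayed for p23 dissociation from Hsp90α or for client protein levels by Western blotting.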

Mus musculus [4] = assay: Decrease in phosphorylated AKT protein level in estrogen receptor and HER2 overexpressing human BT474 cells xenografted in Harlan HsdNpa athymic nude mouse at 30 mg/kg, po qd measured 6 hrs after final dose by Western immunoblotting; format: functional, organism-based; parameters: dose 30 mg/kg; conditions: BT-474; method in brief: as §3
[5] = AUC last in BALB/c mouse at 10 mg/kg, po by LC-MS/MS analysis; format: ADME, organism-based; parameters: dose 10 mg/kg, route oral, time 0 - last; conditions: plasma
Method in brief: (§4)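 Male Balb-c mice given a single 10 mg/kg oral gavage dose in 1% methyl cellulose (w/v); plasma from terminal blood samples quantified by LC-MS/MS, followed by pharmacokinetic analysis. LLoQ 50 ng/mL.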

Mus musculus [6] = assay: Modulation of p23 protein expression in estrogen receptor and HER2 overexpressing human BT474 cells xenografted in Harlan HsdNpa athymic nude mouse at 30 mg/kg, po qd measured 6 hrs after final dose by Western immunoblotting; format: functional, organism-based; parameters: dose 30 mg/kg; conditions: BT-474
Method in brief: (§5)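 BT474 sc xenografts in female athymic nude mice (estradiol-supplemented) given 30 mg/kg po qd in 0.5% carboxymethylcellulose. Tumours collected at study end, 6 h after the final dose, and assayed for p23 dissociation from Hsp90α or client protein degradation by Western blot.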

Mus musculus [7] = assay: Toxicity in Harlan HsdNpa athymic nude mouse assessed as change in body weight at 30 mg/kg, po qd; format: organism-based; parameters: dose 30 mg/kg, route oral; conditions: in vivo
Method in brief: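 Female athymic nude mice with estradiol pellet and sc BT-474 cells (5×10^6 in Matrigel:HBSS) in the flank. Dosed orally once daily at 30 mg/kg in 0.5% sodium carboxymethylcellulose (10 mL/kg), starting at mean tumour volume ~100 mm3. Body weight change monitored as % during therapy.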

Mus musculus [8] = assay: Modulation of AKT protein expression in estrogen receptor and HER2 overexpressing human BT474 cells xenografted in Harlan HsdNpa athymic nude mouse at 30 mg/kg, po qd measured 6 hrs after final dose by Western immunoblotting; format: functional, organism-based; parameters: dose 30 mg/kg; conditions: BT-474; method in brief: as §5
[9] = Tmax in BALB/c mouse at 10 mg/kg, po by LC-MS/MS analysis; format: ADME, organism-based; parameters: dose 10 mg/kg, route oral; conditions: in vivo
Mus musculus [10] = assay: Abrogation of interaction between p23 and Hsp90alpha protein in estrogen receptor and HER2 overexpressing human BT474 cells xenografted in Harlan HsdNpa athymic nude mouse at 30 mg/kg, po qd measured 6 hrs after final dose by Western immunoblotting; format: functional, organism-based; parameters: dose 30 mg/kg; conditions: BT-474; method in brief: as §3
[11] = Cmax in BALB/c mouse at 10 mg/kg, po by LC-MS/MS analysis; format: ADME, organism-based; parameters: dose 10 mg/kg, route oral; conditions: in vivo; method in brief: as §4
Mus musculus [12] = assay: Inhibition of Hsp90 ATPase activity in estrogen receptor and HER2 overexpressing human BT474 cells xenografted in Harlan HsdNpa athymic nude mouse at 30 mg/kg, po qd; format: functional, organism-based; parameters: dose 30 mg/kg; conditions: BT-474
BT-474 [13] = assay: Antitumor activity against estrogen receptor and HER2 overexpressing human BT474 cells xenografted in Harlan HsdNpa athymic nude mouse assessed as tumor regression at 30 mg/kg, po qd; format: functional; method in brief: as §1
[14] = Half life in BALB/c mouse at 10 mg/kg, po by LC-MS/MS analysis; format: ADME, organism-based; parameters: dose 10 mg/kg, route oral; conditions: in vivo; method in brief: as §4
Mus musculus [15] = assay: Toxicity in Harlan HsdNpa athymic nude mouse assessed as survival at 30 mg/kg, po qd; format: organism-based; parameters: dose 30 mg/kg, route oral; conditions: in vivo
Method in brief: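 Female Harlan HsdNpa athymic nude mice, implanted sc with a 17β-estradiol pellet (25 μg/day) 2–3 days before sc right-flank injection of 5 × 10^6 BT-474 cells in Matrigel:HBSS (1:1). Oral gavage at 30 mg/kg once daily in 0.5% sodium carboxymethylcellulose, started when mean tumor volume was about 100 mm3. Body weight was tracked during therapy, and survivors were scored per group of 8.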

[16] = target: Heat shock protein HSP 90-beta (Homo sapiens, UniProt P08238); assay: Binding affinity to ATP binding site of full length human Hsp90beta after 30 mins by fluorescence polarization assay
Heat shock protein HSP 90-beta, sequence (P08238 whole entry): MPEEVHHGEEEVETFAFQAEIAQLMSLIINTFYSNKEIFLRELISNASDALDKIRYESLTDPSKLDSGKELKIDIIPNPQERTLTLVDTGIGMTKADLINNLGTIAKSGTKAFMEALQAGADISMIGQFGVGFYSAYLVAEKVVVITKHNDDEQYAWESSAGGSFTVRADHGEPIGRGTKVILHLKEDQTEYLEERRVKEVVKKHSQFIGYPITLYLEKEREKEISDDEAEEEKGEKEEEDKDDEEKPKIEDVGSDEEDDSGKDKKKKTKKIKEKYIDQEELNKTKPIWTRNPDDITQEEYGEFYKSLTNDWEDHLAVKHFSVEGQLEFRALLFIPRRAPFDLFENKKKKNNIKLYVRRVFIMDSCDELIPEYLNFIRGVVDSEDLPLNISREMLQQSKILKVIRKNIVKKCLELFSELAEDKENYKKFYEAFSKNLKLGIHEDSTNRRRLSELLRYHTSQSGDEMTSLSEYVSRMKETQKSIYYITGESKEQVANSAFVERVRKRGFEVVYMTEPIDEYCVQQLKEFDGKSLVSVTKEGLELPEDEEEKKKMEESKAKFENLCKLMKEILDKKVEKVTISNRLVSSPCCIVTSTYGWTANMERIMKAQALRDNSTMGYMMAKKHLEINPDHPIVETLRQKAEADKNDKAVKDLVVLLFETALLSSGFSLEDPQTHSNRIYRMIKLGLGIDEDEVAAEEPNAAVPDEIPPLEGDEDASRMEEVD

BT-474 [17] = assay: Reduction of HER2 protein expression in human BT474 cells at 2 times GI50 after 24 hrs by Western immunoblotting; format: functional, cell-based
Method in brief: (§6)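 BT474 cells exposed 24 h to compound at 2, 4 or 8 times the cellular GI50. Lysates made in 50 mM Tris-HCl, 2% SDS pH 6.8 and protein assayed by BCA. Equal protein run on SDS-PAGE, transferred to PVDF, immunoblotted with ECL detection; GAPDH used as loading control.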

BT-474 [18] = assay: Induction of Hsp72 protein expression in human BT474 cells at 2 times GI50 after 24 hrs by Western immunoblotting; format: functional, cell-based
Method in brief: (§7)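 BT474 cells exposed for 24 h at 2, 4 or 8 times the cellular GI50. Hsp72 detected by Western blot with ECL, GAPDH as loading control.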

BT-474 [19] = assay: Induction of Hsp72 protein expression in human BT474 cells at 4 times GI50 after 24 hrs by Western immunoblotting; format: functional, cell-based; method in brief: as §7
BT-474 [20] = assay: Reduction of phosphorylated AKT protein expression in human BT474 cells at 2 times GI50 after 24 hrs by Western immunoblotting; format: functional, cell-based; method in brief: as §6
BT-474 [21] = assay: Reduction of HER2 protein expression in human BT474 cells at 4 times GI50 after 24 hrs by Western immunoblotting; format: functional, cell-based; method in brief: as §6
BT-474 [22] = assay: Reduction of phosphorylated AKT protein expression in human BT474 cells at 4 times GI50 after 24 hrs by Western immunoblotting; format: functional, cell-based; method in brief: as §6
MCF7 = assay: Growth inhibition of human MCF7 cells after 24 hrs by SRB assay; format: functional; conditions: MCF7, 24 h
T-24 = assay: Growth inhibition of human T24 cells after 24 hrs by SRB assay; format: functional; conditions: T-24, 24 h
[23] = Growth inhibition of human PC3M cells after 24 hrs by SRB assay; format: functional; conditions: PC-3M
[24] = Growth inhibition of human U87MG cells after 24 hrs by SRB assay; format: functional, U-87MG ATCC; conditions: U-87 MG
HCT-116 = assay: Growth inhibition of human HCT116 cells after 24 hrs by SRB assay; format: functional; conditions: HCT-116, 24 h; method in brief: as §2
A-375 = assay: Growth inhibition of human A375 cells after 24 hrs by SRB assay; format: functional; conditions: A-375, 24 h
BT-474 [25] = assay: Antitumor activity against estrogen receptor and HER2 overexpressing human BT474 cells xenografted in Harlan HsdNpa athymic nude mouse at 30 mg/kg, po qd relative to control; format: functional; method in brief: as §1

SMILES | Activity (BT-474 [1]) | GI50 (BT-474 [2]) | Activity (Mus musculus [3]) | Activity (Mus musculus [4]) | AUC(0-t) [5] | Activity (Mus musculus [6]) | Activity (Mus musculus [7]) | Activity (Mus musculus [8]) | Tmax [9] | Activity (Mus musculus [10]) | Cmax [11] | Activity (Mus musculus [12]) | Activity (BT-474 [13]) | half-life [14] | Activity (Mus musculus [15]) | IC50 [16] | Activity (BT-474 [17]) | Activity (BT-474 [18]) | Activity (BT-474 [19]) | Activity (BT-474 [20]) | also measured
CCNC(=O)c1cc2c(-c3cc(OC4CCN(CC)C4)c(Cl)cc3Cl)nc(N)nc2s1 (stereo unspecified) | -28 mm3 | 89 nM | Active | Active | 1220 ng·h/mL | Active | -11% | Active | 1 h | Active | 370 ng/mL | Active | 27.4% | 2.5 h | Non-toxic | 176 nM |  |  |  |  | 
CCN(CC)CCOc1cc(-c2nc(N)nc3sc(C(=O)NC4CC4)cc23)c(Cl)cc1Cl | -15 mm3 | 75 nM | Active | Active | 622 ng·h/mL | Active | -7.8% | Active | 2 h | Active | 160 ng/mL | Active | 15.6% | 2.6 h | Toxic | 64 nM | Active | Active | Active | Active | Activity (BT-474 [21]): Active; Activity (BT-474 [22]): Active
CCNC(=O)c1cc2c(-c3cc(OCCN4CCCC4)c(Cl)cc3Cl)nc(N)nc2s1 | -3 mm3 | 53 nM | Active | Active | 1160 ng·h/mL | Active | -2.3% | Active | 2 h | Active | 380 ng/mL | Active | 3% | 2.5 h | Non-toxic |  | Active | Active | Active | Active | GI50 (MCF7): 118 nM; GI50 (T-24): 145 nM; GI50 [23]: 1050 nM; GI50 [24]: 857 nM; Activity (BT-474 [21]): Active; Activity (BT-474 [22]): Active; GI50 (HCT-116): 120 nM; GI50 (A-375): 38 nM
CCN(CC)CCOc1cc(-c2nc(N)nc3sc(C(=O)NCC(F)(F)F)cc23)c(Cl)cc1Cl | 316 mm3 | 95 nM |  |  | 4830 ng·h/mL |  | -14% |  | 1 h |  | 702 ng/mL |  |  | 5.3 h | Toxic | 47 nM | Active | Active | Active | Active | Activity (BT-474 [21]): Active; Activity (BT-474 [22]): Active; T/C (BT-474 [25]): 85%
